According to ChEMBL document CHEMBL4257555, “Small molecule cores demonstrate non-competitive inhibition of lactate dehydrogenase” (Medchemcomm, 2018):
One block for each compound: values may come before it. Activity calls are given as the source filed them. The rule behind the calls is not given here.

How the values were obtained:
[1] = target: L-lactate dehydrogenase B chain (Sus scrofa) (UniProt P00336); test: Binding affinity to porcine heart LDH at 2.14 mM measured every 2 mins for 10 mins by dynamic light scattering analysis
Chain of L-lactate dehydrogenase B chain (Sus scrofa) (P00336 whole entry): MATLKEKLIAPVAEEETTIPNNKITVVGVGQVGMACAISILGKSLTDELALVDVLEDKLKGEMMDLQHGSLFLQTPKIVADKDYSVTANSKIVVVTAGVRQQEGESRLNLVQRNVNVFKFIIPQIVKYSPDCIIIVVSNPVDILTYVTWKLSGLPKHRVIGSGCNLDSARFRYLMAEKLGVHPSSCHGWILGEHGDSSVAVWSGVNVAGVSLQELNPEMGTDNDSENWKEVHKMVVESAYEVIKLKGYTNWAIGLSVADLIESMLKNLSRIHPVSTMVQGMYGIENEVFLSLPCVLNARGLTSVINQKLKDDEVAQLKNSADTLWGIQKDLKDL
How it was run: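 DLS on filtered samples of 80 μN phLDH, 4 μM NADH and 2.14 mM inhibitor in 100 mM sodium phosphate pH 7.2 at room temperature. Autocorrelation functions and particle size distributions collected every 2 min for 10 min.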

[2] = target: L-lactate dehydrogenase B chain (Sus scrofa) (UniProt P00336); test: Inhibition of porcine heart LDH assessed as enzymatic hydride transfer lifetime using pyruvate as substrate and NADH as cofactor measured after 2 hrs by stopped flow spectrometric analysis (reference value: 3.73 +/- 0.0901 ms)
[3] = target: L-lactate dehydrogenase B chain (Sus scrofa) (UniProt P00336); test: Inhibition of oxamate binding to porcine heart LDH assessed as emission maximum at 1000 uM using pyruvate as substrate and NADH as cofactor measured after 2 hrs by fluorescence spectra analysis (reference value: 452.9 +/- 0.3 nanometer)
[4] = target: L-lactate dehydrogenase B chain (Sus scrofa) (UniProt P00336); test: Inhibition of oxamate binding to porcine heart LDH assessed as relative fluorescence intensity at 1000 uM using pyruvate as substrate and NADH as cofactor measured after 2 hrs by fluorescence spectra analysis (reference value: 0.775 +/- 0.013 a.u.)
[5] = target: L-lactate dehydrogenase B chain (Sus scrofa) (UniProt P00336); test: Inhibition of oxamate binding to porcine heart LDH assessed as relative fluorescence intensity at 35 uM using pyruvate as substrate and NADH as cofactor measured after 2 hrs by fluorescence spectra analysis (reference value: 0.775 +/- 0.013 a.u.)
[6] = target: L-lactate dehydrogenase B chain (Sus scrofa) (UniProt P00336); test: Inhibition of oxamate binding to porcine heart LDH assessed as relative fluorescence intensity at 6 uM using pyruvate as substrate and NADH as cofactor measured after 2 hrs by fluorescence spectra analysis (reference value: 0.775 +/- 0.013 a.u.)
[7] = target: L-lactate dehydrogenase B chain (Sus scrofa) (UniProt P00336); test: Inhibition of oxamate binding to porcine heart LDH assessed as emission maximum at 6 uM using pyruvate as substrate and NADH as cofactor measured after 2 hrs by fluorescence spectra analysis (reference value: 452.9 +/- 0.36 nanometer)
[8] = target: L-lactate dehydrogenase B chain (Sus scrofa) (UniProt P00336); test: Inhibition of oxamate binding to porcine heart LDH assessed as emission maximum at 35 uM using pyruvate as substrate and NADH as cofactor measured after 2 hrs by fluorescence spectra analysis (reference value: 452.9 +/- 0.3 nanometer)
[9] = target: L-lactate dehydrogenase B chain (Sus scrofa) (UniProt P00336); test: Inhibition of oxamate binding to porcine heart LDH assessed as emission maximum at 961 uM using pyruvate as substrate and NADH as cofactor measured after 2 hrs by fluorescence spectra analysis (reference value: 452.9 +/- 0.3 nanometer)
[10] = target: L-lactate dehydrogenase B chain (Sus scrofa) (UniProt P00336); test: Inhibition of oxamate binding to porcine heart LDH assessed as relative fluorescence intensity at 961 uM using pyruvate as substrate and NADH as cofactor measured after 2 hrs by fluorescence spectra analysis (reference value: 0.775 +/- 0.013 a.u.)
[11] = target: L-lactate dehydrogenase B chain (Sus scrofa) (UniProt P00336); test: Activation of porcine heart LDH at 1 mM using pyruvate as substrate and NADH as cofactor measured after 2 hrs by stopped-flow spectrometric method relative to control
How it was run: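 Pig heart LDH buffer-exchanged into 100 mM sodium phosphate pH 7.2, then preincubated 2 h at 4 °C with inhibitor. Final: 5 nN enzyme, 100 μM NADH, 300 μM sodium pyruvate, 37 °C. Stopped-flow mixing of enzyme:NADH:inhibitor with pyruvate, NADH loss read at 340 nm. Initial rates are linear fits averaged over five shots and expressed relative to uninhibited enzyme.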

CC(=O)Nc1cccc(O)c1 [12] = test: (§1) Mixed inhibition of porcine heart LDH assessed as apparent Km for substrate at 10 uM using pyruvate as substrate and NADH as cofactor measured after 2 hrs by Michaelis-Menten plot analysis (reference value: 73 +/- 10 uM); conditions: Sus scrofa
NC(=O)c1cc(O)cc(O)c1 [13] = test: as §1; conditions: Sus scrofa
CC(=O)Nc1cccc(O)c1 [14] = test: (§2) Mixed inhibition of porcine heart LDH assessed as apparent Km for substrate at 25 uM using pyruvate as substrate and NADH as cofactor measured after 2 hrs by Michaelis-Menten plot analysis (reference value: 73 +/- 10 uM); conditions: Sus scrofa
NC(=O)c1cc(O)cc(O)c1 [15] = test: as §2; conditions: Sus scrofa
CC(=O)Nc1cccc(O)c1 [16] = test: (§3) Mixed inhibition of porcine heart LDH assessed as apparent Km for substrate at 50 uM using pyruvate as substrate and NADH as cofactor measured after 2 hrs by Michaelis-Menten plot analysis (reference value: 73 +/- 10 uM); conditions: Sus scrofa
NC(=O)c1cc(O)cc(O)c1 [17] = test: as §3; conditions: Sus scrofa
CC(=O)Nc1cccc(O)c1 [18] = test: (§4) Mixed inhibition of porcine heart LDH assessed as apparent Km for substrate at 100 uM using pyruvate as substrate and NADH as cofactor measured after 2 hrs by Michaelis-Menten plot analysis (reference value: 73 +/- 10 uM); conditions: Sus scrofa
NC(=O)c1cc(O)cc(O)c1 [19] = test: as §4; conditions: Sus scrofa
CC(=O)Nc1cccc(O)c1 [20] = test: (§5) Mixed inhibition of porcine heart LDH assessed as apparent Km for substrate at 300 uM using pyruvate as substrate and NADH as cofactor measured after 2 hrs by Michaelis-Menten plot analysis (reference value: 73 +/- 10 uM); conditions: Sus scrofa
NC(=O)c1cc(O)cc(O)c1 [21] = test: as §5; conditions: Sus scrofa
CC(=O)Nc1cccc(O)c1 [22] = test: Mixed inhibition of porcine heart LDH assessed as substrate Kcat at 10 uM using pyruvate as substrate and NADH as cofactor measured after 2 hrs by Michaelis-Menten plot analysis (reference value: 232 +/- 13 /sec); conditions: Sus scrofa
CC(=O)Nc1cccc(O)c1 [23] = test: Mixed inhibition of porcine heart LDH assessed as substrate Kcat at 25 uM using pyruvate as substrate and NADH as cofactor measured after 2 hrs by Michaelis-Menten plot analysis (reference value: 232 +/- 13 /sec); conditions: Sus scrofa
CC(=O)Nc1cccc(O)c1 [24] = test: Mixed inhibition of porcine heart LDH assessed as substrate Kcat at 50 uM using pyruvate as substrate and NADH as cofactor measured after 2 hrs by Michaelis-Menten plot analysis (reference value: 232 +/- 13 /sec); conditions: Sus scrofa
CC(=O)Nc1cccc(O)c1 [25] = test: Mixed inhibition of porcine heart LDH assessed as substrate Kcat at 100 uM using pyruvate as substrate and NADH as cofactor measured after 2 hrs by Michaelis-Menten plot analysis (reference value: 232 +/- 13 /sec); conditions: Sus scrofa
CC(=O)Nc1cccc(O)c1 [26] = test: Mixed inhibition of porcine heart LDH assessed as substrate Kcat at 300 uM using pyruvate as substrate and NADH as cofactor measured after 2 hrs by Michaelis-Menten plot analysis (reference value: 232 +/- 13 /sec); conditions: Sus scrofa
CC(=O)Nc1cccc(O)c1 [27] = test: Non-competitive inhibition of porcine heart LDH assessed as Kcat for cofactor at 50 uM using pyruvate as substrate and NADH as cofactor measured after 2 hrs by Michaelis-Menten plot analysis (reference value: 221 +/- 10 /sec); conditions: Sus scrofa
CC(=O)Nc1cccc(O)c1 [28] = test: Non-competitive inhibition of porcine heart LDH assessed as Kcat for cofactor at 300 uM using pyruvate as substrate and NADH as cofactor measured after 2 hrs by Michaelis-Menten plot analysis (reference value: 221 +/- 10 /sec); conditions: Sus scrofa
CC(=O)Nc1cccc(O)c1 [29] = test: Non-competitive inhibition of porcine heart LDH assessed as apparent Km for cofactor at 50 uM using pyruvate as substrate and NADH as cofactor measured after 2 hrs by Michaelis-Menten plot analysis (reference value: 8 +/- 2 uM); conditions: Sus scrofa
CC(=O)Nc1cccc(O)c1 [30] = test: Non-competitive inhibition of porcine heart LDH assessed as apparent Km for cofactor at 300 uM using pyruvate as substrate and NADH as cofactor measured after 2 hrs by Michaelis-Menten plot analysis (reference value: 8 +/- 2 uM); conditions: Sus scrofa
NC(=O)c1cc(O)cc(O)c1 [31] = test: Mixed inhibition of porcine heart LDH assessed as substrate Kcat at 10 uM using pyruvate as substrate and NADH as cofactor measured after 2 hrs by Michaelis-Menten plot analysis (reference value: 319 +/- 8 /sec); conditions: Sus scrofa
NC(=O)c1cc(O)cc(O)c1 [32] = test: Mixed inhibition of porcine heart LDH assessed as substrate Kcat at 25 uM using pyruvate as substrate and NADH as cofactor measured after 2 hrs by Michaelis-Menten plot analysis (reference value: 319 +/- 8 /sec); conditions: Sus scrofa
NC(=O)c1cc(O)cc(O)c1 [33] = test: Mixed inhibition of porcine heart LDH assessed as substrate Kcat at 50 uM using pyruvate as substrate and NADH as cofactor measured after 2 hrs by Michaelis-Menten plot analysis (reference value: 319 +/- 8 /sec); conditions: Sus scrofa
NC(=O)c1cc(O)cc(O)c1 [34] = test: Mixed inhibition of porcine heart LDH assessed as substrate Kcat at 100 uM using pyruvate as substrate and NADH as cofactor measured after 2 hrs by Michaelis-Menten plot analysis (reference value: 319 +/- 8 /sec); conditions: Sus scrofa
NC(=O)c1cc(O)cc(O)c1 [35] = test: Mixed inhibition of porcine heart LDH assessed as substrate Kcat at 300 uM using pyruvate as substrate and NADH as cofactor measured after 2 hrs by Michaelis-Menten plot analysis (reference value: 319 +/- 8 /sec); conditions: Sus scrofa

Chain of L-lactate dehydrogenase B chain (Sus scrofa), P00336 (P00336 whole entry): as above

Compound: CC(=O)Nc1cccc(O)c1
Activity [1]: Active | TIME [2]: 1.09e-06 h | Activity [3]: 449 nm | RFU [4]: 0.793 a.u.

Compound: NC(=O)c1cc(O)cc(O)c1
RFU [5]: 0.759 a.u. | RFU [6]: 0.764 a.u. | Activity [1]: Active | Activity [7]: 453 nm | Activity [8]: 453 nm | Activity [9]: 455 nm | RFU [10]: 0.773 a.u.

Compound: L-lactate dehydrogenase B chain (Sus scrofa), P00336
Km (CC(=O)Nc1cccc(O)c1 [12]): 98 µM | Km (NC(=O)c1cc(O)cc(O)c1 [13]): 87 µM | Km (CC(=O)Nc1cccc(O)c1 [14]): 98 µM | Km (NC(=O)c1cc(O)cc(O)c1 [15]): 90 µM | Km (CC(=O)Nc1cccc(O)c1 [16]): 155 µM | Km (NC(=O)c1cc(O)cc(O)c1 [17]): 102 µM | Km (CC(=O)Nc1cccc(O)c1 [18]): 163 µM | Km (NC(=O)c1cc(O)cc(O)c1 [19]): 116 µM | Km (CC(=O)Nc1cccc(O)c1 [20]): 133 µM | Km (NC(=O)c1cc(O)cc(O)c1 [21]): 111 µM | kcat (CC(=O)Nc1cccc(O)c1 [22]): 211 s⁻¹ | kcat (CC(=O)Nc1cccc(O)c1 [23]): 190 s⁻¹ | kcat (CC(=O)Nc1cccc(O)c1 [24]): 175 s⁻¹ | kcat (CC(=O)Nc1cccc(O)c1 [25]): 211 s⁻¹ | kcat (CC(=O)Nc1cccc(O)c1 [26]): 132 s⁻¹ | kcat (CC(=O)Nc1cccc(O)c1 [27]): 190 s⁻¹ | kcat (CC(=O)Nc1cccc(O)c1 [28]): 191 s⁻¹ | Km (CC(=O)Nc1cccc(O)c1 [29]): 7 µM | Km (CC(=O)Nc1cccc(O)c1 [30]): 7 µM | kcat (NC(=O)c1cc(O)cc(O)c1 [31]): 281 s⁻¹ | kcat (NC(=O)c1cc(O)cc(O)c1 [32]): 229 s⁻¹ | kcat (NC(=O)c1cc(O)cc(O)c1 [33]): 242 s⁻¹ | kcat (NC(=O)c1cc(O)cc(O)c1 [34]): 216 s⁻¹ | kcat (NC(=O)c1cc(O)cc(O)c1 [35]): 176 s⁻¹

The next lines start with the values.

Activity [11]: < 24%
Compound: N[C@@H](Cc1c[nH]c2ccccc12)C(=O)O

Activity [1]: Active
Compound: CC(=O)Nc1ccccc1
